{"source": "ChEMBL document CHEMBL4130618", "about": "“Paralithocins, Antimicrobial Peptides with Unusual Disulfide Connectivity from the Red King Crab, Paralithodes camtschaticus” (2018)", "format_in_all_cases": "functional", "key": {"[1]": {"tested_on": "Pseudomonas aeruginosa", "test": "Antibacterial activity against Pseudomonas aeruginosa […] measured after 24 hrs", "how_it_was_run": "(§1)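 Purified native peptide in 2-fold serial dilutions in double-distilled water (1.6–100 μM). 50 μL was mixed with an equal volume of actively growing bacteria (5 × 10^3 cells/well) in Mueller Hinton broth and incubated 24 h at 37 °C. Growth was followed by OD. MIC is the lowest concentration giving OD <50% of the water growth control, read at control OD ≈0.3.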"}, "[2]": {"tested_on": "Carnobacterium maltaromaticum", "test": "Antibacterial activity against Carnobacterium maltaromaticum CCUG 34645 measured after 72 hrs", "conditions": "CCUG 34645, 72 h", "how_it_was_run": "(§2)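 Carnobacteria were grown in modified tryptic soy broth with 5% glucose and 2% NaCl. 2-fold peptide dilutions in double-distilled water (1.6–100 μM, up to 200 μM for selected marine strains), 50 μL mixed 1:1 with growing cells (5 × 10^3/well), incubated 72 h at 12 °C. MIC is the lowest concentration with OD below 50% of the water growth control.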"}, "[3]": {"tested_on": "Yersinia ruckeri", "test": "Antibacterial activity against Yersinia ruckeri CCUG 14190 measured after 72 hrs", "conditions": "CCUG 14190, 72 h", "how_it_was_run": "(§3)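 Marine strains were grown in Mueller Hinton broth. Peptide in 2-fold dilutions in double-distilled water (1.6–100 μM, up to 200 μM for selected marine strains), 50 μL plus an equal volume of growing bacteria at 5 × 10^3 cells/well, 72 h at 12 °C. OD was monitored. MIC is the lowest concentration giving OD <50% of the water growth control.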"}, "[4]": {"tested_on": "Aeromonas salmonicida", "test": "Antibacterial activity against Aeromonas salmonicida AL2020 measured after 72 hrs", "conditions": "AL2020, 72 h", "how_it_was_run": "as §3"}, "[5]": {"tested_on": "Vibrio anguillarum", "test": "Antibacterial activity against Listonella anguillarum AL104 measured after 72 hrs", "conditions": "AL104, 72 h", "how_it_was_run": "as §3"}, "[6]": {"tested_on": "Carnobacterium funditum", "test": "Antibacterial activity against Carnobacterium funditum CCUG 34644 measured after 72 hrs", "conditions": "CCUG 34644, 72 h", "how_it_was_run": "as §2"}, "[7]": {"tested_on": "Carnobacterium mobile", "test": "Antibacterial activity against Carnobacterium mobile measured after 72 hrs", "how_it_was_run": "as §2"}, "[8]": {"tested_on": "Carnobacterium divergens", "test": "Antibacterial activity against Carnobacterium divergens measured after 72 hrs", "how_it_was_run": "as §2"}, "[9]": {"tested_on": "Corynebacterium glutamicum", "test": "Antibacterial activity against Corynebacterium glutamicum ATCC 13032 measured after 24 hrs", "conditions": "ATCC 13032, 24 h", "how_it_was_run": "as §1"}, "[10]": {"tested_on": "Staphylococcus aureus", "test": "Antibacterial activity against Staphylococcus aureus ATCC 9144 measured after 24 hrs", "conditions": "ATCC 9144, 24 h", "how_it_was_run": "as §1"}, "[11]": {"tested_on": "Escherichia coli", "test": "Antibacterial activity against Escherichia coli ATCC 25922 measured after 24 hrs", "conditions": "ATCC 25922, 24 h", "how_it_was_run": "as §1"}}}
{"compound": "CC[C@H](C)[C@@H]1NC(=O)[C@H](CO)NC(=O)[C@H](CO)NC(=O)[C@@H](NC(=O)[C@H](CO)NC(=O)[C@@H]2CCCN2C(=O)[C@H](CCC(N)=O)NC(=O)[C@H](CCC(N)=O)NC(=O)[C@@H](N)Cc2c[nH]c3ccccc23)CSSC[C@@H](C(=O)N[C@@H](CCCNC(=N)N)C(=O)N[C@@H](CCCNC(=N)N)C(=O)NCC(=O)N2CCC[C@H]2C(=O)N[C@H](C(=O)N[C@@H](Cc2ccc(O)cc2)C(=O)O)[C@@H](C)CC)NC(=O)[C@H](CO)NC(=O)[C@H](C)NC(=O)[C@@H]2CSSC[C@H]3NC(=O)[C@H](C)NC(=O)[C@H](CO)NC(=O)[C@H](CCCCN)NC(=O)CNC(=O)[C@@H]4CSSC[C@H](NC(=O)[C@H](CCCNC(=N)N)NC(=O)CNC(=O)[C@H](CO)NC(=O)[C@H](Cc5ccc(O)cc5)NC(=O)[C@H](CO)NC(=O)[C@H]([C@@H](C)CC)NC3=O)C(=O)NCC(=O)N[C@@H](CSSC[C@H](NC1=O)C(=O)N[C@@H](CC(=O)O)C(=O)N[C@@H](Cc1ccc(O)cc1)C(=O)N[C@@H](CO)C(=O)N4)C(=O)N2", "values": [{"measurement": "MIC", "setting": "[1]", "value": "> 100", "unit": "µM"}, {"measurement": "MIC", "setting": "[2]", "value": 200, "unit": "µM"}, {"measurement": "MIC", "setting": "[3]", "value": "> 100", "unit": "µM"}, {"measurement": "MIC", "setting": "[4]", "value": 200, "unit": "µM"}, {"measurement": "MIC", "setting": "[5]", "value": "> 100", "unit": "µM"}, {"measurement": "MIC", "setting": "[6]", "value": 200, "unit": "µM"}, {"measurement": "MIC", "setting": "[7]", "value": 100, "unit": "µM"}, {"measurement": "MIC", "setting": "[8]", "value": 200, "unit": "µM"}, {"measurement": "MIC", "setting": "[9]", "value": 50, "unit": "µM"}, {"measurement": "MIC", "setting": "[10]", "value": "> 100", "unit": "µM"}, {"measurement": "MIC", "setting": "[11]", "value": "> 100", "unit": "µM"}]}
{"compound": "H-SWLSKTAKKLENSAKKRISEGIAIAIQGGPR-OH", "values": [{"measurement": "MIC", "setting": "[1]", "value": 1.6, "unit": "µM"}, {"measurement": "MIC", "setting": "[2]", "value": 50, "unit": "µM"}, {"measurement": "MIC", "setting": "[3]", "value": 0.8, "unit": "µM"}, {"measurement": "MIC", "setting": "[4]", "value": 3.1, "unit": "µM"}, {"measurement": "MIC", "setting": "[5]", "value": 1.6, "unit": "µM"}, {"measurement": "MIC", "setting": "[6]", "value": 25, "unit": "µM"}, {"measurement": "MIC", "setting": "[7]", "value": 6.3, "unit": "µM"}, {"measurement": "MIC", "setting": "[8]", "value": 25, "unit": "µM"}, {"measurement": "MIC", "setting": "[9]", "value": 1.6, "unit": "µM"}, {"measurement": "MIC", "setting": "[10]", "value": 100, "unit": "µM"}, {"measurement": "MIC", "setting": "[11]", "value": 1.6, "unit": "µM"}]}
